Reference: ChEMBL document CHEMBL1155695, “Prenylated benzoic acid derivatives from Ferula kuhistanica” (2000)
Active and inactive are the calls of the source. The rule behind the calls is not given here.

What was measured:
Assay type in all cases: functional
[1] = organism: Homo sapiens; experiment: Immunosuppressive activity against human peripheral mononuclear cells assessed as inhibition of LPS-stimulated IL4 production at 10 ug/mL
Method in brief: (§1)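 Whole blood from healthy human volunteers was used as the cell source for the immunosuppression screen. Other details follow a previously published method.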

[2] = organism: Homo sapiens; experiment: Immunosuppressive activity against human peripheral mononuclear cells assessed as inhibition of LPS-stimulated IL2 production at 10 ug/mL; method in brief: as §1
[3] = organism: Homo sapiens; experiment: Immunosuppressive activity against human peripheral mononuclear cells assessed as inhibition of LPS-stimulated IFN-gamma production at 10 ug/mL; method in brief: as §1
[4] = Immunosuppressive activity against human peripheral mononuclear cells assessed as inhibition of LPS-stimulated IL4 production at 3 ug/mL; method in brief: as §1
[5] = Immunosuppressive activity against human peripheral mononuclear cells assessed as inhibition of LPS-stimulated IL2 production at 3 ug/mL; method in brief: as §1
[6] = Immunosuppressive activity against human peripheral mononuclear cells assessed as inhibition of LPS-stimulated IFN-gamma production at 3 ug/mL; method in brief: as §1
[7] = Immunosuppressive activity against human peripheral mononuclear cells assessed as inhibition of LPS-stimulated IL4 production at 0.3 ug/mL; method in brief: as §1
[8] = Immunosuppressive activity against human peripheral mononuclear cells assessed as inhibition of LPS-stimulated IL2 production at 0.3 ug/mL; method in brief: as §1
[9] = Immunosuppressive activity against human peripheral mononuclear cells assessed as inhibition of LPS-stimulated IFN-gamma production at 0.3 ug/mL; method in brief: as §1

SMILES | Activity [1] | Activity [2] | Activity [3] | other results
C/C(=C\Cc1cc(C(=O)O)ccc1O)CCC(O)[C@]1(C)CC[C@H](C(C)(C)O)O1 (stereo not given in full) | inactive | inactive | inactive | –
CC(C)=CCCC(C)(O)C(O)CC/C(C)=C/Cc1cc(C(=O)O)ccc1O (stereo not given) | inactive | inactive | inactive | –
C/C(=C\Cc1cc(C(=O)O)ccc1O)CC/C=C(\C)CCC(O)C(C)(C)O (racemic) | inactive | inactive | inactive | –
CC(C)=CCC/C(C)=C/CC[C@@]1(C)Oc2ccc(C(=O)O)cc2C[C@H]1O (racemic) [KUHISTANOL D] | – | – | – | inhibition at 3 µg/mL [4]: 70.3%; inhibition at 3 µg/mL [5]: 77.3%; inhibition at 3 µg/mL [6]: 61.8%
C[C@]12C=CC(=O)C=C1CC[C@@H]1[C@@H]2[C@@H](O)C[C@@]2(C)[C@H]1CC[C@]2(O)C(=O)CO [PREDNISOLONE] | – | – | – | inhibition at 0.3 µg/mL [7]: 55.3%; inhibition at 0.3 µg/mL [8]: 65.6%; inhibition at 0.3 µg/mL [9]: 60.2%
